The results in this text go back to ChEMBL document CHEMBL4190281, “Azacyclo-indoles and Phenolics from the Flowers of Juglans regia” (J Nat Prod, 2017).

For one series, the system named is HCT-116. The experiment in a line: Growth inhibition of human HCT116 cells after 96 hrs by MTT assay. It counts as functional, cell-based. Particulars: HCT-116, 96 h. The procedure, abridged:
(§1)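 Cancer cell lines exposed continuously to each sample for 96 h; growth read by MTT assay. IC50, the concentration inhibiting cell growth by 50%, taken as the mean of three replicates. Taxol and NK109 served as positive controls.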

The next series has as its system HepG2. In words: Growth inhibition of human HepG2 cells after 96 hrs by MTT assay. It counts as functional, cell-based. Conditions: HepG2, 96 h.
For the next series, the system named is BGC-823. The experiment in a line: Growth inhibition of human BGC823 cells after 96 hrs by MTT assay. Particulars: BGC-823, 96 h. It counts as functional, cell-based. The method, boiled down: as §1
For a further series, the system named is NCI-H1650. The experiment in a line: Growth inhibition of human NCI-H1650 cells after 96 hrs by MTT assay. It counts as functional, cell-based. Conditions: NCI-H1650, 96 h. The method, boiled down:
as §1

Another series relates to A2780. The experiment in a line: Growth inhibition of human A2780 cells after 96 hrs by MTT assay. It counts as functional, cell-based. Particulars: A2780, 96 h. The procedure, abridged: as §1
Series [1] in a line: Cytotoxicity against rat IEC-6 cells assessed as survival rate at 10 uM after 48 hrs by MTT assay relative to control. Type of series: cell-based. Particulars: read-out: Survival. The method, boiled down:
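MTT read-out of viability in normal IEC-6 intestinal cells co-incubated with compound at 10 μM; readings at 0, 24 and 48 h of coculture (n = 5); survival expressed against a blank control group.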

`O=Cc1ccc2n1CCc1c([nH]c3ccccc13)C2`: the IC50 in the series with HCT-116 came out at 2.87 µM; with HepG2, 1.87 µM; in the series on BGC-823, 2.28 µM; in the series with NCI-H1650 it was 2.86 µM; in the series on A2780, 0.96 µM. Moreover, the viability at 48 h, 10 µM in series [1] was 79.6%.

As for `Nc1ncnc2c1ncn2[C@H]1CCC(=O)c2c(O)ccc(O)c21`, the IC50 in the series on HCT-116, in the series with HepG2, in the series on BGC-823, with NCI-H1650 and in the series on A2780 was over 10 µM throughout.

On to `Nc1ncnc2c1ncn2[C@@H]1CCC(=O)c2cccc(O)c21`, for which the half-inhibitory concentration (IC50) in the series with HCT-116, in the series with HepG2, in the series on BGC-823, with NCI-H1650 and in the series with A2780 was over 10 µM each time.

In the case of `Nc1ncnc2c1ncn2C1CCC(=O)c2cccc(O)c21` (racemic), the IC50 in the series with HCT-116, in the series with HepG2, in the series on BGC-823, in the series with NCI-H1650 and in the series on A2780 was over 10 µM in each case.

Consider `O=C1CC[C@H](c2c[nH]c3ccccc23)c2c(O)ccc(O)c21`, for which the IC50 with HCT-116, in the series with HepG2, with BGC-823, in the series with NCI-H1650 and with A2780 was over 10 µM in each case.

As to `Nc1ncnc2c1ncn2[C@H]1CCC(=O)c2cccc(O)c21`, the IC50 in the series on HCT-116, with HepG2, with BGC-823, in the series on NCI-H1650 and with A2780 was over 10 µM in each case.

As for `O=C1CCC(c2c[nH]c3ccccc23)c2c(O)ccc(O)c21` (racemic), the IC50 in the series with HCT-116, in the series on HepG2, in the series with BGC-823, with NCI-H1650 and with A2780 was over 10 µM each time.

Take `O=C1CC[C@@H]2c3c([nH]c4ccccc34)CCN12`: the IC50 with HCT-116, in the series with HepG2, in the series with BGC-823, in the series with NCI-H1650 and in the series on A2780 was over 10 µM throughout.

Take `O=C1CC[C@H]2c3c([nH]c4ccccc34)CCN12`: the IC50 with HCT-116, with HepG2, with BGC-823, in the series with NCI-H1650 and in the series with A2780 was over 10 µM throughout.

Regarding `O=C1CCC2c3c([nH]c4ccccc34)CCN12` (racemic), the IC50 with HCT-116, with HepG2, in the series with BGC-823, with NCI-H1650 and in the series with A2780 was over 10 µM in each case.

For `Nc1ncnc2c1ncn2[C@@H]1CCC(=O)c2c(O)ccc(O)c21`, the IC50 in the series on HCT-116, with HepG2, with BGC-823, with NCI-H1650 and in the series on A2780 was over 10 µM each time.

For the compound `NC(=O)[C@H]1CCC(=O)c2cccc(O)c2N1`, the IC50 with HCT-116, in the series with HepG2, with BGC-823, with NCI-H1650 and in the series with A2780 was over 10 µM throughout.

In the case of `O=C1CC[C@@H](c2c[nH]c3ccccc23)c2c(O)ccc(O)c21`, the IC50 with HCT-116, in the series with HepG2, with BGC-823, in the series with NCI-H1650 and with A2780 was over 10 µM throughout.

`NC(=O)[C@@H]1CCC(=O)c2cccc(O)c2N1`: the IC50 in the series on HCT-116, in the series on HepG2, with BGC-823, in the series on NCI-H1650 and in the series on A2780 was over 10 µM each time.

Take `NC(=O)C1CCC(=O)c2cccc(O)c2N1` (racemic): the IC50 in the series with HCT-116, in the series on HepG2, in the series with BGC-823, in the series with NCI-H1650 and in the series on A2780 was over 10 µM each time.

In the case of `CCOCc1ccc(C=O)n1CCc1ccc(O)cc1`, the IC50 with HCT-116, in the series with HepG2, with BGC-823, in the series with NCI-H1650 and in the series with A2780 was over 10 µM each time.

Take `Nc1ncnc2c1ncn2C1CCC(=O)c2c(O)ccc(O)c21` (racemic): the IC50 in the series on HCT-116, with HepG2, in the series with BGC-823, in the series with NCI-H1650 and with A2780 was over 10 µM each time.

`COc1ccc2c(c[n+](C)c3c4cc5c(cc4ccc23)OCO5)c1O`: the IC50 in the series on HCT-116 amounted to 3.94 µM; in the series with HepG2, 1.19 µM; in the series on BGC-823, 1.84 µM; in the series with NCI-H1650 it was 1.75 µM; in the series with A2780, 0.9 µM.

`CC(=O)O[C@H]1C(=O)[C@@]2(C)[C@H]([C@H](OC(=O)c3ccccc3)[C@]3(O)C[C@H](OC(=O)[C@H](O)[C@@H](NC(=O)c4ccccc4)c4ccccc4)C(C)=C1C3(C)C)[C@]1(OC(C)=O)CO[C@@H]1C[C@@H]2O` [PACLITAXEL]: the IC50 is 0.0002 µM with HCT-116, 0.0006 µM in the series on BGC-823, over 1 µM in the series on NCI-H1650 and 0.0204 µM in the series on A2780.
